Drawing on ChEMBL document CHEMBL1157027, “The identification of 8,9-dimethoxy-5-(2-aminoalkoxy-pyridin-3-yl)-benzo[c][2,7]naphthyridin-4-ylamines as potent inhibitors of 3-phosphoinositide-dependent kinase-1 (PDK-1)” (Eur J Med Chem, 2010), this text covers IC50 for 19 compounds.

Structures are written as SMILES.

The target of assay [1] is T1, 3-phosphoinositide-dependent protein kinase 1 (Homo sapiens, UniProt O15530).
T1 sequence (O15530 whole entry): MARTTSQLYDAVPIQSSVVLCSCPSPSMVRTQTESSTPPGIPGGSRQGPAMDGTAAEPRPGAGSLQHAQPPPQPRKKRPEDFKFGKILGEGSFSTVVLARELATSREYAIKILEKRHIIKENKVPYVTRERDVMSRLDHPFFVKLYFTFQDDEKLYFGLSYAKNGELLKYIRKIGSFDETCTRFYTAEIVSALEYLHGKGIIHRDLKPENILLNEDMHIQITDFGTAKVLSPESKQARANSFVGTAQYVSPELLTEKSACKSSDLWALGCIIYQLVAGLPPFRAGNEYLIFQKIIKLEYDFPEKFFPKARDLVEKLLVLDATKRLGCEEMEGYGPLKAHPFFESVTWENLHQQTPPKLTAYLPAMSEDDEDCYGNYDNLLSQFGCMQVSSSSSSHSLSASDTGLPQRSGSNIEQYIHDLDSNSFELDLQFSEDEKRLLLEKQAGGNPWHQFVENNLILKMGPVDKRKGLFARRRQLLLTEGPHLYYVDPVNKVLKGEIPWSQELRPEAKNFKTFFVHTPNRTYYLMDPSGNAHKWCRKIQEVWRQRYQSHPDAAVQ
The assay can be described thus: Inhibition of human GST-tagged-PDK1 expressed in HEK293 cells. In kind it is cell-based.

A short description of assay [2]: Inhibition of PKA. An outline of the steps: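 PKA activity was measured with the Z'-LYTE kinase assay, run per the manufacturer's protocol at 100 uM ATP. IC50 values are given in nM.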
Assay [3] deals with RAC-alpha serine/threonine-protein kinase (Homo sapiens, UniProt P31749). The assay can be described thus: Inhibition of AKT.
Chain of RAC-alpha serine/threonine-protein kinase (P31749 whole entry): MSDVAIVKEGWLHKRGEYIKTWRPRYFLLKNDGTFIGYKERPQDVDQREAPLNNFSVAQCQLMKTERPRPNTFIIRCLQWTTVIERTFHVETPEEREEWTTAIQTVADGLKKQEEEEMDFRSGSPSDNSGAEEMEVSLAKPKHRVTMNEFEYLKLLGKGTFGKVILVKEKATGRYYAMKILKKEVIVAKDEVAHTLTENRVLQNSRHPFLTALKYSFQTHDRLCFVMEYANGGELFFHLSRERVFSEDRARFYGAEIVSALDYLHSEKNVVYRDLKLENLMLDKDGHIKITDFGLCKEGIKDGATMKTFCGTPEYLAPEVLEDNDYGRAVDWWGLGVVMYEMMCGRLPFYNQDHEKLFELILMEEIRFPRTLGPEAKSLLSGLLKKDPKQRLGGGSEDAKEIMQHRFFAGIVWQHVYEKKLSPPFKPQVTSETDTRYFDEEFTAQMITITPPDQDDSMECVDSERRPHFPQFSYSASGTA
For assay [4], the target named is Ribosomal protein S6 kinase beta-1 (Homo sapiens, UniProt P23443). Description: Inhibition of p70S6K.
Chain of Ribosomal protein S6 kinase beta-1 (P23443 whole entry): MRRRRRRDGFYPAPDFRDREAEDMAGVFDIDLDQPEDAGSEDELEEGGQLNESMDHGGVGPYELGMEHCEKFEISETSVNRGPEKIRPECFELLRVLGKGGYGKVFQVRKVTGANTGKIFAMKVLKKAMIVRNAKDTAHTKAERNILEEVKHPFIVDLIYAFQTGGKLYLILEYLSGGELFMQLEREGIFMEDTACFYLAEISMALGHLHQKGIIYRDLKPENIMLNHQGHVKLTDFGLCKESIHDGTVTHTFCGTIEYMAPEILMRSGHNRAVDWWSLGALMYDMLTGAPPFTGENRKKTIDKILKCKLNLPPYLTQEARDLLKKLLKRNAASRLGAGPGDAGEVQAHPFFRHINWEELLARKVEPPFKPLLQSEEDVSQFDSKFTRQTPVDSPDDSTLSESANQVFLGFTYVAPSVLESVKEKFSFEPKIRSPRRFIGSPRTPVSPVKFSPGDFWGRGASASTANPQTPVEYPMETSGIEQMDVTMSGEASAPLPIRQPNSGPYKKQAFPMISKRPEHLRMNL

With `CC[C@@H](N)COc1cncc(-c2cc3c(cnc4cc(OC)c(OC)cc43)c(N)n2)c1`, the IC50 – broadly, the concentration that inhibits the measured activity by half – in assay [1] is 3 nM; in assay [2] it was 45 nM; in assay [3], 318 nM; in assay [4] it was 72 nM.
Take `COc1cc2ncc3c(N)nc(-c4cncc(OC[C@@H](N)CC(C)C)c4)cc3c2cc1OC`: the IC50 in assay [1] was found to be 14 nM; in assay [2] it was 113 nM; in assay [3], 905 nM; in assay [4] it was 219 nM.
The like results for `COc1cc2ncc3c(N)nc(-c4cncc(OC[C@H](N)CC(C)C)c4)cc3c2cc1OC` were, in that order, 18 nM, 385 nM, 1390 nM and 443 nM.
As to `COc1cc2ncc3c(N)nc(-c4cncc(OCCN)c4)cc3c2cc1OC`, the results for the IC50 in assay [2], in assay [3] and in assay [4] were 66 nM, 402 nM and 80 nM, respectively.
In assay [2], `COc1cc2ncc3c(N)nc(-c4cncc(OC[C@H](C)N)c4)cc3c2cc1OC` yielded an IC50 of 123 nM.
In assay [2], `COc1cc2ncc3c(N)nc(-c4cncc(OC[C@H](N)Cc5cccc(C(F)(F)F)c5)c4)cc3c2cc1OC` returned an IC50 of 142 nM.
`COc1cc2ncc3c(N)nc(-c4cncc(OC[C@H](N)Cc5ccccc5)c4)cc3c2cc1OC`: the IC50 in assay [2] is below 31 nM; in assay [3] it was 259 nM.
Regarding `COc1cc2ncc3c(N)nc(-c4cncc(OC[C@@H](N)Cc5c[nH]c6ccccc56)c4)cc3c2cc1OC`, the figures for the IC50 in assay [2], in assay [3] and in assay [4] were 54 nM, 302 nM and 77 nM, respectively.
In the same order, the values of `COc1cc2ncc3c(N)nc(-c4cncc(OC[C@@H](N)Cc5ccc(F)cc5)c4)cc3c2cc1OC` are 32 nM, 183 nM and 21 nM.
As to `COc1cc2ncc3c(N)nc(-c4cncc(OC[C@H](N)Cc5ccc(F)cc5)c4)cc3c2cc1OC`, the half-inhibitory concentration (IC50) in assay [2] worked out at 36 nM; in assay [3] it was 251 nM.
In the same order, the values of `COc1cc2ncc3c(N)nc(-c4cncc(OC[C@@H](N)Cc5ccccc5Cl)c4)cc3c2cc1OC` are 79 nM and 793 nM.
Take `COc1cc2ncc3c(N)nc(-c4cncc(OC[C@@H](N)Cc5cccc(Cl)c5)c4)cc3c2cc1OC`: the IC50 in assay [2] came out at 18 nM; in assay [3], 78 nM.
`COc1cc2ncc3c(N)nc(-c4cncc(OC[C@@H](N)Cc5ccccc5)c4)cc3c2cc1OC`: the half-inhibitory concentration (IC50) is 77 nM in assay [2], 261 nM in assay [3] and 107 nM in assay [4].
As for `COc1cc2ncc3c(N)nc(-c4cncc(OC[C@H](N)Cc5c[nH]c6ccccc56)c4)cc3c2cc1OC`, the figures for the IC50 in assay [2] and in assay [3] were 120 nM and 1320 nM, respectively.
As to `COc1cc2ncc3c(N)nc(-c4cncc(OC[C@@H](C)N)c4)cc3c2cc1OC`, the results for the IC50 in assay [1] and in assay [2] were 3 nM and 86 nM, respectively.
Consider `CC[C@H](N)COc1cncc(-c2cc3c(cnc4cc(OC)c(OC)cc43)c(N)n2)c1`, for which the IC50 in assay [2] is 59 nM; in assay [3] it was 422 nM; in assay [4] it was 216 nM.
In the case of `COc1cc2ncc3c(N)nc(-c4cncc(OC[C@@H](N)Cc5ccc(Cl)c(Cl)c5)c4)cc3c2cc1OC`, half-maximal inhibition in assay [2] (IC50) required 41 nM.
Consider `COc1cc2ncc3c(N)nc(-c4cncc(OC[C@@H](N)Cc5ccncc5)c4)cc3c2cc1OC`, for which the IC50 was 9 nM in assay [1], 138 nM in assay [2], 1750 nM in assay [3] and 343 nM in assay [4].
For the compound `COc1cc2ncc3c(N)nc(-c4cncc(OC[C@@H](N)Cc5cccc(C(F)(F)F)c5)c4)cc3c2cc1OC`, the IC50 came to 68 nM in assay [2], 209 nM in assay [3] and 182 nM in assay [4].
